Measurements: ChEMBL document CHEMBL1146247, “Identification and characterization of 3-substituted pyrazolyl esters as alternate substrates for cathepsin B: the confounding effects of DTT and cysteine in biological assays” (Bioorg Med Chem Lett, 2007)

How the values were obtained:
Cathepsin B [1] = target: T1, Cathepsin B (Homo sapiens, UniProt P07858); assay: Inhibition of human liver cathepsin B
Outline: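 Enzyme activated 15 min in assay buffer (100 mM Na/K phosphate pH 6.8, 1 mM EDTA, 2 mM DTT), then incubated 1 h at room temperature with 15 µM Z-Arg-Arg-AMC and compound. Compound given as 16 2-fold dilutions, 50 µM to 1.5 nM. AMC fluorescence read at ex 355/em 460 nm. Triplicate plates gave three independent IC50 values.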

Cathepsin B [2] = target: T1, Cathepsin B; assay: Inhibition of human liver cathepsin B pre-incubated for 2 hrs in assay buffer with DTT
Outline: (§1)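 Compound held 2, 17 or 24 h in assay buffer (phosphate pH 6.8, with DTT) before testing. It was then incubated with 0.1 nM cathepsin B in 100 mM buffer with 2 mM DTT, 1 mM EDTA and 15 µM Z-Arg-Arg-AMC for 1 h at room temperature. Read-out was AMC fluorescence (ex 355/em 460). IC50 came from 16 2-fold dilutions.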

Cathepsin B [3] = target: T1, Cathepsin B; assay: Inhibition of human liver cathepsin B pre-incubated for 24 hrs in assay buffer with DTT; outline: as §1
Cathepsin B [4] = target: T1, Cathepsin B; assay: Inhibition of human liver cathepsin B pre-incubated for 17 hrs in non-buffer solution without DTT
Outline: (§2)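 Compound held 2, 17 or 24 h in non-buffered solution without DTT before testing. It was then assayed against 0.1 nM activated cathepsin B with 15 µM Z-Arg-Arg-AMC for 1 h at room temperature. Read-out was AMC fluorescence at ex 355/em 460 nm. IC50 came from 16 2-fold dilutions.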

Cathepsin B [5] = target: T1, Cathepsin B; assay: Inhibition of human liver cathepsin B pre-incubated for 17 hrs in buffer without DTT
Outline: (§3)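 Compound held 2, 17 or 24 h in phosphate assay buffer pH 6.8 lacking DTT before testing. It was then run in the standard assay: 0.1 nM activated cathepsin B, 15 µM Z-Arg-Arg-AMC, 1 h at room temperature. Read-out was AMC fluorescence at 355/460 nm. IC50 came from a 16-point 2-fold dilution curve.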

Cathepsin B [6] = target: T1, Cathepsin B; assay: Inhibition of human liver cathepsin B pre-incubated for 17 hrs in assay buffer with DTT; outline: as §1
[7] = Stability of compound in presence of cathepsin B after 15 mins; assay type: ADME; settings: read-out: Stability
Outline: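 Stoichiometric incubation of ester (10 μM, 1 equiv) with activated cathepsin B (20 μM, 2 equiv) under standard assay conditions (100 mM sodium-potassium phosphate pH 6.8, 1 mM EDTA, 2 mM DTT); parallel run without enzyme. After 15 min, remaining parent and conversion to pyrazolone by-product measured by LC–MS, 6.5 min run.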

Cathepsin B [8] = target: T1, Cathepsin B; assay: Inhibition of human liver cathepsin B pre-incubated for 2 hrs in non-buffer solution without DTT; outline: as §2
Cathepsin B [9] = target: T1, Cathepsin B; assay: Inhibition of human liver cathepsin B pre-incubated for 24 hrs in non-buffer solution without DTT; outline: as §2
Cathepsin B [10] = target: T1, Cathepsin B; assay: Inhibition of human liver cathepsin B pre-incubated for 2 hrs in buffer without DTT; outline: as §3
Cathepsin B [11] = target: T1, Cathepsin B; assay: Inhibition of human liver cathepsin B pre-incubated for 24 hrs in buffer without DTT; outline: as §3

SMILES: Cc1ccc(S(=O)(=O)n2nc(OC(=O)c3ccco3)cc2N)cc1
- IC50 (Cathepsin B [1]): 1.75 µM

SMILES: Cc1ccc(S(=O)(=O)n2nc(OC(=O)c3cccs3)cc2N)cc1
- IC50 (Cathepsin B [1]): 1.99 µM

SMILES: COc1ccc(S(=O)(=O)n2nc(OC(=O)c3cccs3)cc2N)cc1
- IC50 (Cathepsin B [1]): 0.69 µM

SMILES: Nc1cc(OC(=O)c2cccs2)nn1S(=O)(=O)c1ccc(F)cc1
- IC50 (Cathepsin B [1]): 0.44 µM

SMILES: Nc1cc(OC(=O)c2ccco2)nn1S(=O)(=O)c1ccc(F)cc1
- IC50 (Cathepsin B [1]): 1.26 µM

SMILES: Nc1cc(OC(=O)c2cccs2)nn1S(=O)(=O)c1ccccc1
- IC50 (Cathepsin B [2]): 9 µM
- IC50 (Cathepsin B [1]): 0.25 µM
- IC50 (Cathepsin B [3]): > 50 µM
- IC50 (Cathepsin B [4]): 1.8 µM
- IC50 (Cathepsin B [5]): 0.7 µM
- IC50 (Cathepsin B [6]): 45.4 µM
- remaining at 0.25 h [7]: 50%
- IC50 (Cathepsin B [8]): 1.7 µM
- IC50 (Cathepsin B [9]): 5 µM
- IC50 (Cathepsin B [10]): 1.4 µM
- IC50 (Cathepsin B [11]): 3.2 µM
